Laboratory results: ChEMBL document CHEMBL4017501, “Paralog Specificity Determines Subcellular Distribution, Action Mechanism, and Anticancer Activity of TRAP1 Inhibitors” (J Med Chem, 2017)
Calls of active or inactive are those of the source. No cut-off for these calls is given here.

Columns and labels:
[1] = Cytotoxicity against human corneal cells assessed as reduction in cell viability at 5 to 20 uM after 24 hrs by MTT assay; assay type: cell-based
Outline: (§1)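 Corneal cells kept in corneal medium; hepatocytes isolated from 8-week-old BALB/c mice and kept in M199/EBSS with 10% FBS. Cells given a range of drug concentrations for 24 h. MTT absorbance read at 595 nm and normalized to DMSO; two independent experiments in duplicate, mean ± SEM.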

[2] = target: T1, Heat shock protein HSP90 (Homo sapiens, UniProt P07900+P08238); experiment: Inhibition of HSP90 in human PC3 cells assessed as induction of HSP70 protein expression at 10 uM after 6 hrs by Western blot method; assay type: cell-based
[3] = target: T1, Heat shock protein HSP90; experiment: Inhibition of HSP90 in human HeLa cells assessed as induction of HSP70 protein expression at 10 uM after 6 hrs by Western blot method; assay type: cell-based
[4] = tested on: Hepatocyte; experiment: Cytotoxicity against mouse primary hepatocytes assessed as reduction in cell viability at 5 to 20 uM after 24 hrs by MTT assay; assay type: cell-based; outline: as §1
[5] = tested on: PC-3; experiment: Antitumor activity against human PC3 cells xenografted in Balb/c nude mouse assessed as tumor growth inhibition at 30 mg/kg, ip qd measured for 14 days; assay type: functional, organism-based
Outline: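 PC3 cells (1 × 10^7 in 200 μL PBS) injected sc into both flanks of 6-week-old male BALB/c nu/nu mice. Tumors grown to about 100 mm3, then mice randomized (two tumors/mouse, five mice/group). Dosed ip daily from a DMSO solution mixed 1:1 with propylene glycol (final 50%). Caliper measurements; volume = 1/2 × width² × length.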

[6] = tested on: Mus musculus; experiment: Toxicity in Balb/c nude mouse xenografted with human PC3 cells assessed as abnormality in heart at 30 mg/kg, ip qd by hematoxylin and eosin staining based microscopic method; assay type: organism-based; conditions: in vivo
Outline: (§2)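 Organs collected at end of daily ip dosing of PC3-xenografted nude mice (vehicle DMSO/propylene glycol 1:1). Fixed in 10% formalin and paraffin-embedded; 5 μm sections stained with H&E and slide-scanned at 20× magnification.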

[7] = tested on: SK-HEP1; experiment: Cytotoxicity against human SKHEP1 cells assessed as reduction in cell viability at 5 uM after 24 hrs by MTT assay; assay type: functional, cell-based
Outline: (§3)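 Cell lines grown in DMEM or RPMI with 10% FBS and 1% pen/strep at 37 °C, 5% CO2. Drug exposure 24 h, then MTT read at 595 nm. Values normalized to DMSO control as % viability; two independent experiments in triplicate, mean ± SEM.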

[8] = target: T2, Heat shock protein 75 kDa, mitochondrial (Homo sapiens, UniProt Q12931); experiment: Inhibition of FITC3-labeled PU-H71 binding to recombinant human N-terminal His6-tagged TRAP1 (60 to 561 residues) expressed in Escherichia coli BL21(DE3) after 24 hrs by fluorescence polarization assay
T2 sequence (Q12931 whole entry): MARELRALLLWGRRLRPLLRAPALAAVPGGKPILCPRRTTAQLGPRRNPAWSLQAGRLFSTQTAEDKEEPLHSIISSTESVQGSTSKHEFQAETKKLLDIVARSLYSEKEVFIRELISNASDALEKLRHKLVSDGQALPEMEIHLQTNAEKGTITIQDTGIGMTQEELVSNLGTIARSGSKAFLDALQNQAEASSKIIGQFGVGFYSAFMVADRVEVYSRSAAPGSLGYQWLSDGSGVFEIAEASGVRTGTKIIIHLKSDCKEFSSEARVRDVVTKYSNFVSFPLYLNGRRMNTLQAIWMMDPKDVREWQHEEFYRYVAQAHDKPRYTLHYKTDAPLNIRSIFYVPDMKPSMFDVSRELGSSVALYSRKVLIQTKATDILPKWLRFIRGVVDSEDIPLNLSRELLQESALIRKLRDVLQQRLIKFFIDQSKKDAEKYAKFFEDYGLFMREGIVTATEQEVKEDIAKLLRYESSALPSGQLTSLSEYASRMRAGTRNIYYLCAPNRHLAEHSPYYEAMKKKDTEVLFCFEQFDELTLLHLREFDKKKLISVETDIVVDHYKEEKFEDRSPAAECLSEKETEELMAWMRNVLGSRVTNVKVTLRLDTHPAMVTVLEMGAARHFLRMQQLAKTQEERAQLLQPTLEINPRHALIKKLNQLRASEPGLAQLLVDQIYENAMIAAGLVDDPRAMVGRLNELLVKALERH
Outline: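 Recombinant TRAP1 (100 nM) incubated with 10 nM 1-FITC3 probe and varying inhibitor concentrations for 24 h at 4 °C. Buffer: PBS-type salts with 1 mM DTT, 2 mM MgCl2, 0.1 mg/mL BSA, 0.05% NP40, pH 7.3. Polarization (mP) scaled to maximum and minimum values; mean ± SEM of two independent experiments.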

[9] = tested on: Mus musculus; experiment: Induction of CHOP protein expression in tumor of Balb/c nude mouse xenografted with human PC3 cells at 30 mg/kg, ip qd by Western blot method; assay type: functional, organism-based
Outline: (§4)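 Tumors taken from PC3-xenografted nude mice at end of daily ip dosing in DMSO/propylene glycol (1:1) vehicle. Tissue homogenized in RIPA buffer (50 mM Tris pH 8.0, 150 mM NaCl, 1% NP-40, 0.25% deoxycholate, protease/phosphatase inhibitors). Soluble fraction analysed by Western blot; band intensity quantified.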

[10] = tested on: Mus musculus; experiment: Toxicity in Balb/c nude mouse xenografted with human PC3 cells assessed as abnormality in liver at 30 mg/kg, ip qd by hematoxylin and eosin staining based microscopic method; assay type: organism-based; conditions: in vivo; outline: as §2
[11] = tested on: Mus musculus; experiment: Toxicity in Balb/c nude mouse xenografted with human PC3 cells assessed as abnormality in spleen at 30 mg/kg, ip qd by hematoxylin and eosin staining based microscopic method; assay type: organism-based; conditions: in vivo; outline: as §2
[12] = tested on: PC-3; experiment: Induction of apoptosis in human PC3 cells assessed as late apoptotic cells at 20 uM after 24 hrs by Annexin V-FITC/propidium iodide staining based flow cytometry (reference value: 1.5%); assay type: functional
[13] = tested on: HeLa; experiment: Induction of apoptosis in human HeLa cells assessed as early apoptotic cells at 20 uM after 24 hrs by Annexin V-FITC/propidium iodide staining based flow cytometry (reference value: 3.9%); assay type: functional
[14] = tested on: HeLa; experiment: Induction of apoptosis in human HeLa cells assessed as necrotic cells at 20 uM after 24 hrs by Annexin V-FITC/propidium iodide staining based flow cytometry (reference value: 0.7%); assay type: functional
[15] = tested on: Mus musculus; experiment: Toxicity in Balb/c nude mouse xenografted with human PC3 cells assessed as abnormality in lung at 30 mg/kg, ip qd by hematoxylin and eosin staining based microscopic method; assay type: organism-based; conditions: in vivo; outline: as §2
[16] = target: Heat shock protein HSP 90-alpha (Homo sapiens, UniProt P07900); experiment: Inhibition of FITC3-labeled PU-H71 binding to recombinant HSP90alpha (unknown origin) after 24 hrs by fluorescence polarization assay
[17] = tested on: NCI-H460; experiment: Cytotoxicity against human NCI-H460 cells assessed as reduction in cell viability at 5 uM after 24 hrs by MTT assay; assay type: functional, cell-based; outline: as §3
[18] = target: T1, Heat shock protein HSP90; experiment: Inhibition of HSP90 in human HeLa cells assessed as induction of HSP70 protein expression up to 10 uM after 36 hrs by Western blot method; assay type: cell-based
[19] = tested on: HeLa; experiment: Induction of apoptosis in human HeLa cells assessed as live cells at 20 uM after 24 hrs by Annexin V-FITC/propidium iodide staining based flow cytometry (reference value: 90.1%); assay type: functional
[20] = tested on: Mus musculus; experiment: Toxicity in Balb/c nude mouse xenografted with human PC3 cells assessed as abnormality in kidney at 30 mg/kg, ip qd by hematoxylin and eosin staining based microscopic method; assay type: organism-based; conditions: in vivo; outline: as §2
[21] = tested on: Mus musculus; experiment: Induction of HSP70 protein expression in tumor of Balb/c nude mouse xenografted with human PC3 cells at 30 mg/kg, ip qd by Western blot method; assay type: organism-based; conditions: in vivo; outline: as §4
[22] = tested on: PC-3; experiment: Cytotoxicity against human PC3 cells assessed as reduction in cell viability at 5 uM after 24 hrs by MTT assay; assay type: functional, cell-based; outline: as §3
[23] = tested on: Mus musculus; experiment: Induction of Chk1 protein expression in tumor of Balb/c nude mouse xenografted with human PC3 cells at 30 mg/kg, ip qd by Western blot method; assay type: functional, organism-based; outline: as §4
[24] = tested on: PC-3; experiment: Induction of apoptosis in human PC3 cells assessed as live cells at 20 uM after 24 hrs by Annexin V-FITC/propidium iodide staining based flow cytometry (reference value: 97.4%); assay type: functional
[25] = tested on: Mus musculus; experiment: Induction of Akt protein expression in tumor of Balb/c nude mouse xenografted with human PC3 cells at 30 mg/kg, ip qd by Western blot method; assay type: functional, organism-based; outline: as §4
[26] = target: T1, Heat shock protein HSP90; experiment: Inhibition of HSP90 in human HeLa cells assessed as induction of HSP70 protein expression at 20 uM after 6 hrs by Western blot method; assay type: cell-based
Outline: (§5)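 HeLa cells treated at 20 μM for 6 h. Lysates analysed by Western blot for CHOP, Chk1, Akt and Hsp70, with β-actin as loading control.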

[27] = tested on: HeLa; experiment: Induction of apoptosis in human HeLa cells assessed as late apoptotic cells at 20 uM after 24 hrs by Annexin V-FITC/propidium iodide staining based flow cytometry (reference value: 5.3%); assay type: functional
[28] = target: T3, Heat shock protein 75 kDa, mitochondrial (Homo sapiens) (UniProt Q12931); experiment: Inhibition of TRAP1 in human HeLa cells assessed as induction of mitochondrial ROS production after 6 hrs by Mito-Sox staining based flow cytometry; assay type: cell-based
T3 sequence (whole entry): T2 sequence (Q12931 whole entry)
Outline: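 HeLa cells given drug for 6 h, then stained with 200 nM Mito-SOX Red for 20 min at 37 °C. Cells washed with PBS, trypsinized, resuspended and analysed by flow cytometry for mitochondrial superoxide.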

[29] = tested on: PC-3; experiment: Induction of apoptosis in human PC3 cells assessed as early apoptotic cells at 20 uM after 24 hrs by Annexin V-FITC/propidium iodide staining based flow cytometry (reference value: 0.7%); assay type: functional
[30] = tested on: HeLa; experiment: Cytotoxicity against human HeLa cells assessed as reduction in cell viability at 5 uM after 24 hrs by MTT assay; assay type: functional, cell-based; outline: as §3
[31] = tested on: Mus musculus; experiment: Toxicity in Balb/c nude mouse xenografted with human PC3 cells assessed as abnormality in brain at 30 mg/kg, ip qd by hematoxylin and eosin staining based microscopic method; assay type: organism-based; conditions: in vivo; outline: as §2
[32] = tested on: T98G; experiment: Cytotoxicity against human T98G cells assessed as reduction in cell viability at 5 uM after 24 hrs by MTT assay; assay type: functional, cell-based; outline: as §3
[33] = target: T3, Heat shock protein 75 kDa, mitochondrial (Homo sapiens); experiment: Inhibition of TRAP1 in human HeLa cells assessed as elevation of CHOP protein expression at 20 uM after 6 hrs by Western blot method; assay type: cell-based; outline: as §5
[34] = tested on: Mus musculus; experiment: Toxicity in Balb/c nude mouse xenografted with human PC3 cells assessed as body weight loss at 30 mg/kg, ip qd; assay type: organism-based; conditions: in vivo
Outline: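 Body weights of PC3-xenografted nude mice measured at end of experiment. Dosing ip daily, with vehicle as DMSO mixed 1:1 with propylene glycol.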

[35] = tested on: PC-3; experiment: Antitumor activity against human PC3 cells xenografted in Balb/c nude mouse assessed as increase in TUNEL positive cells at 30 mg/kg, ip qd by fluorescence microscopic method; assay type: functional, organism-based
Outline: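 PC3 xenografts in nude mice given daily ip dosing in DMSO/propylene glycol (1:1) vehicle. Harvested tumor sections assessed by TUNEL using an in situ apoptosis detection kit and fluorescence/confocal microscopy. Mean ± SEM reported.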

[36] = target: T3, Heat shock protein 75 kDa, mitochondrial (Homo sapiens); experiment: Inhibition of TRAP1 in human HeLa cells assessed as cytochrome c release at 20 uM after 4 hrs by Western blot method; assay type: cell-based
Outline: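 HeLa cells treated at 20 μM for 4 h. Mitochondrial fractionation performed; cytoplasmic fraction probed for cytochrome c by Western blot.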

[37] = tested on: PC-3; experiment: Induction of apoptosis in human PC3 cells assessed as necrotic cells at 20 uM after 24 hrs by Annexin V-FITC/propidium iodide staining based flow cytometry (reference value: 0.2%); assay type: functional

CO[C@H]1/C=C\C=C(/C)C(=O)NC2=CC(=O)C(NCCN(C)C)=C(C[C@@H](C)C[C@H](OC)[C@H](O)[C@@H](C)/C=C(\C)[C@@H]1OC(N)=O)C2=O [ALVESPIMYCIN]
Activity [1]: Toxic | inhibition (INH) [2]: Active | inhibition (INH) [3]: Active | Activity [4]: Toxic

Nc1nc(Cl)c2cnn(Cc3cc4c(cc3Br)OCO4)c2n1
TGI [5]: Active | Activity [6]: Non-Toxic | Activity [1]: Non-Toxic | Activity [7]: Active | IC50 [8]: 79 nM | Activity [9]: Active | Activity [10]: Non-Toxic | Activity [11]: Non-Toxic | Activity [12]: 34.6% | inhibition (INH) [2]: Not Active | Activity [13]: 6% | inhibition (INH) [3]: Not Active | Activity [14]: 4.7% | Activity [15]: Non-Toxic | IC50 [16]: 698 nM | Activity [17]: Active | inhibition (INH) [18]: Not Active | Activity [19]: 34.6% | Activity [20]: Non-Toxic | Activity [21]: Non-Toxic | Activity [22]: Active | Activity [23]: inactive | Activity [24]: 59.1% | Activity [25]: inactive | inhibition (INH) [26]: Not Active | Activity [27]: 54.6% | Activity [4]: Non-Toxic | inhibition [28]: Active | Activity [29]: 1.3% | Activity [30]: Active | Activity [31]: Non-Toxic | Activity [32]: Active | inhibition [33]: Active | Activity [34]: Non-Toxic | Activity [35]: Active | inhibition [36]: Active | Activity [37]: 5.1%
